A selection: hits, their analogues and other compounds. The true share with any hit is near 3%.
UBC13 inh – blocks human UBC13 polyubiquitin chain formation. TR-FRET. AID 485273. 330,000 compounds, 0.47% hits. inhibition, % at 20 µM; in the data active means inhibition above about 45%, passing the limit was not always enough
SENP8 block-1 – inhibitors of human SENP8 protease; AID 602440; 360,000 compounds, 0.64% hits; recombinant SENP8, Nedd8 substrate fluorescence; Q96LD8; inhibition, % at 20 µM; in the data active means inhibition mostly above about 40%, no sharp cut-off; inactive means mostly below about 27%
SENP7 inh – SENP7 protease inhibition. Q9BQF6. recombinant SENP7, Z-RLRGG-aminoluciferin luminescence, 40 min. inhibition, % at 5 µM. 330,000 compounds, 1.5% hits. AID 434973;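 active means inhibition above about 50% at the single test dose, limit read from the data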;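 further: plate controls were DMSO with enzyme for no effect and no enzyme buffer wells for full effect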
Target sequence (Q9BQF6 706-1050 limits assumed): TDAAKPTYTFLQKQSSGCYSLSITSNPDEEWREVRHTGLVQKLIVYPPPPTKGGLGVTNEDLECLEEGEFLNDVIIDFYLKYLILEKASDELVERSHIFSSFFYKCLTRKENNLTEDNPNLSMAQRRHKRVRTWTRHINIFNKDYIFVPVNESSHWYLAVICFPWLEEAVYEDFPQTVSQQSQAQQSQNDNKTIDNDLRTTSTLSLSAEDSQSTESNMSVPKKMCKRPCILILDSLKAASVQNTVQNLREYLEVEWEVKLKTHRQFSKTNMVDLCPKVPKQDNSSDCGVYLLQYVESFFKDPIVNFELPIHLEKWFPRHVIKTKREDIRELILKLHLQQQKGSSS
Apaf1 inhib – blocks human Apaf-1 apoptosome activity | O14727 | 330,000 compounds, 0.71% hits | inhibition, % at 20 µM | reconstituted apoptosome caspase-3 activity, DEVD-Rh110 fluorescence | AID 489030; active means inhibition of at least 40% at 20 µM;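 further: plate controls were DMSO wells for no effect and DEVD-CHO caspase inhibitor wells for full effect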
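Material: reconstituted apoptosome with Apaf-1, cytochrome c, caspase-9, procaspase-3, dATP / Buffer or medium: pH 7.5 Hepes buffer with CHAPS, BSA, DTT / Also added: cytochrome c with DEVD-Rh110 / Schedule: compound with Apaf-1, dATP, procaspase-3 30 min, then 50 min reaction, room temperature / Technique: rhodamine 110 fluorescence at Ex 480/Em 540 nm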
SENP6 inh – blocks the human protease SENP6; Q9GZR1; Recombinant SENP6 catalytic domain, aminoluciferin luminescence; inhibition, % at 10 µM; 330,000 compounds, 1.8% hits;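 active means inhibition above about 50% at the single tested dose, limit read from the data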;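 further: plate controls were DMSO wells with enzyme for no effect and DMSO wells lacking enzyme for full effect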
SENP8 block-2 – SENP8 protease inhibition; Q96LD8; inhibition, % at 10 µM; 330,000 compounds, 1.2% hits; purified SENP8, Z-RLRGG-aminoluciferin cleavage, luminescence; in the data active means inhibition above about 50%
SENP8 conf – human SENP8 inhibition, confirmed | shares compounds with SENP7 inh | Recombinant SENP8, Z-RLRGG-aminoluciferin luminescence, 60 min | inhibition, % at 12.5 µM | 6,200 compounds, 40% hits | AID 488912;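 active means mean inhibition across replicates above about 50%, limit read from the data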
SENP6 conf – confirmation of human SENP6 protease inhibitors; shares compounds with SENP7 inh; inhibition, % at 12.5 µM; 6,200 compounds, 58% hits; recombinant SENP6, Z-RLRGG-aminoluciferin luminescence; AID 488915
SENP7 confirm – human SENP7 inhibition, confirmed | shares compounds with SENP7 inh | recombinant SENP7, Z-RLRGG-aminoluciferin luminescence, 40 min | inhibition, % at 12.5 µM | 6,200 compounds, 69% hits | AID 488917
Casp3 select – caspase-3 inhibition (SENP selectivity assay). shares compounds with SENP7 inh. purified caspase-3, Z-DEVD-aminoluciferin luminescence, 60 min. inhibition, % at 12.5 µM. 6,200 compounds, 60% hits. AID 488918;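 active means mean inhibition above about 50%, limit read from the data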;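 further: plate controls were enzyme with DMSO for no effect and wells without caspase-3 for full effect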
Target sequence (P42574 28-227 limits assumed): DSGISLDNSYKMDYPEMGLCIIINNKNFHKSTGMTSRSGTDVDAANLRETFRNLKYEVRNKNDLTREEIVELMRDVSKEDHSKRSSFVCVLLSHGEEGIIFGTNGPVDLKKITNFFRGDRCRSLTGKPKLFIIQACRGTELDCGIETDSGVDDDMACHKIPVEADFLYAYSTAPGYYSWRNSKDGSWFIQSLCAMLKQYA
Luc interf – interferes with luciferase luminescence in SENP counter-screen; inhibition, % at 12.5 µM; shares compounds with SENP7 inh; 6,200 compounds, 39% hits; Pre-incubated SENP8/Z-RLRGG-aminoluciferin, luciferase luminescence interference;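 active means mean inhibition above about 50% when retested at one dose, limit read from the data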;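 further: plate controls were DMSO wells with completed reaction for no effect and substrate without enzyme for full effect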
The depositor's hits bear a star.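 How the source made its calls, unless noted: active means mean inhibition above about 50% in the one-dose retest (limit read from the data); inactive means the rest.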

Results for CC1=NN(C(N)=S)C(=O)C1N=Nc1ccc(Cl)cc1Cl (centres undefined) ?
UBC13 inh: -37; SENP8 block-1: 30; SENP7 inh: 36; Apaf1 inhib: 8; SENP6 inh: 91*; SENP8 block-2: 94*; SENP8 conf: 81*; SENP6 conf: 86*; SENP7 confirm: 94*; Casp3 select: 72*; Luc interf: 67*

What do the screens show for `Oc1[nH]c2ccccc2c1N=Nc1nncc2ccccc12`?
UBC13 inh: -70; SENP8 block-1: -35; SENP7 inh: 74*; Apaf1 inhib: 3; SENP6 inh: 72*; SENP8 block-2: 42; SENP8 conf: 49; SENP6 conf: 48; SENP7 confirm: 72*; Casp3 select: 76*; Luc interf: 58*

What do the screens show for `COc1ccc(C=Nc2ccc3[nH]ncc3c2)c(O)c1`?
UBC13 inh: -5; SENP8 block-1: -179; SENP7 inh: 18; Apaf1 inhib: 31; SENP6 inh: 62*; SENP8 block-2: -7; SENP8 conf: 17; SENP6 conf: 4; SENP7 confirm: 10; Casp3 select: 10; Luc interf: 6

Results for CN(C)c1ncccc1-c1nc2ccccc2s1 ?
UBC13 inh: 5; SENP8 block-1: -392; SENP7 inh: -2; Apaf1 inhib: 4; SENP6 inh: -6; SENP8 block-2: -10

What do the screens show for `O=C(Nc1ccc(Br)cc1F)c1ccc2nsnc2c1`?
UBC13 inh: 14; SENP8 block-1: 13; SENP7 inh: 27; Apaf1 inhib: 0; SENP6 inh: -4; SENP8 block-2: -14

What do the screens show for `COc1ccc(CN=C(C)c2c(C(F)(F)F)[nH]n(-c3nc4ccccc4s3)c2=O)cc1`?
UBC13 inh: -7; SENP8 block-1: 8; SENP7 inh: 91*; Apaf1 inhib: 12; SENP6 inh: 85*; SENP8 block-2: 50; SENP8 conf: 17; SENP6 conf: 16; SENP7 confirm: 21; Casp3 select: 50*; Luc interf: 54*

How did Cc1ccc2nc(-c3ccc(N)cc3)sc2c1 do in these assays?
UBC13 inh: 11; SENP8 block-1: -459; SENP7 inh: 98*; Apaf1 inhib: 1; SENP6 inh: 95*; SENP8 block-2: 95*; SENP8 conf: 96*; SENP6 conf: 98*; SENP7 confirm: 102*; Casp3 select: 92*; Luc interf: 45

Results for O=C(NCCOc1ccccc1)c1ccc2n[nH]nc2c1 ?
UBC13 inh: -12; SENP8 block-1: -2; SENP7 inh: 32; Apaf1 inhib: 12; SENP6 inh: 58*; SENP8 block-2: 50*; SENP8 conf: 68*; SENP6 conf: 68*; SENP7 confirm: 87*; Casp3 select: 87*; Luc interf: 72*

How did O=C(Nc1ccsc1C(=O)O)c1cccc(Oc2ccccc2)c1 do in these assays?
UBC13 inh: -5; SENP8 block-1: 15; SENP7 inh: 28; Apaf1 inhib: 5; SENP6 inh: 93*; SENP8 block-2: 91*; SENP8 conf: 95*; SENP6 conf: 96*; SENP7 confirm: 99*; Casp3 select: 79*; Luc interf: 95*

How did CCN1C(=O)/C(=C\C=C2/C=CC=CN2CC)SC1=S do in these assays?
UBC13 inh: inactive; SENP8 block-1: 29; SENP7 inh: 7; Apaf1 inhib: 9; SENP6 inh: 6; SENP8 block-2: 0

How did COc1ccc(NC(=O)Nc2cc(C)ccc2F)cc1 do in these assays?
UBC13 inh: 0; SENP8 block-1: 14; SENP7 inh: -5; Apaf1 inhib: 4; SENP6 inh: 92*; SENP8 block-2: 88*; SENP8 conf: 1; SENP6 conf: 92*; SENP7 confirm: 101*; Casp3 select: 91*; Luc interf: 59*

How did Cn1cccc1CNC(=S)Nc1ccccc1F do in these assays?
UBC13 inh: -9; SENP8 block-1: 16; SENP7 inh: -5; Apaf1 inhib: 0; SENP6 inh: -10; SENP8 block-2: -12

How did CCOC(=O)[C@]12CCCC=C1N(Cc1ccco1)C(=O)[C@H](CC(=O)N1CCC(c3ccccc3)CC1)C2 do in these assays?
SENP8 block-1: 9

How did COc1ccc(NC(=O)Nc2ccc(F)c(F)c2)c(OC)c1 do in these assays?
UBC13 inh: -10; SENP8 block-1: 22; SENP7 inh: 1; Apaf1 inhib: 12; SENP6 inh: -5; SENP8 block-2: -4

How did Cc1ccccc1Nc1cc2ccccc2c(=O)[nH]1 do in these assays?
UBC13 inh: -53; SENP8 block-1: 1; SENP7 inh: 95*; Apaf1 inhib: 96*; SENP6 inh: 91*; SENP8 block-2: 97*; SENP8 conf: 92*; SENP6 conf: 98*; SENP7 confirm: 95*; Casp3 select: 96*; Luc interf: 14

What do the screens show for `O=C(/C=C/c1ccc2c(c1)OCO2)c1ccccn1`?
UBC13 inh: -2; SENP8 block-1: 0; SENP7 inh: 71*; Apaf1 inhib: 5; SENP6 inh: 75*; SENP8 block-2: 73*; SENP8 conf: 92*; SENP6 conf: 89*; SENP7 confirm: 95*; Casp3 select: 69*; Luc interf: 68*

How did COc1ccnc2c1c(=O)n(Cc1ccc(Cl)cc1Cl)c(=O)n2C do in these assays?
UBC13 inh: 36; SENP8 block-1: -11; SENP7 inh: 2; Apaf1 inhib: 7; SENP6 inh: -3; SENP8 block-2: 3

How did c1cc(-c2cccs2)nc(-c2cccs2)c1 do in these assays?
UBC13 inh: 4; SENP8 block-1: 13; SENP7 inh: 0; Apaf1 inhib: 5; SENP6 inh: -6; SENP8 block-2: 3

What do the screens show for `Cc1cc(C(=O)COC(=O)c2ccccc2O)c(C)n1Cc1cccs1`?
UBC13 inh: -2; SENP8 block-1: -8; SENP7 inh: 95*; Apaf1 inhib: -3; SENP6 inh: 92*; SENP8 block-2: 93*; SENP8 conf: 93*; SENP6 conf: 98*; SENP7 confirm: 101*; Casp3 select: 93*; Luc interf: 51*

Bioassay records (PubChem)
